ChEMBL document CHEMBL1127071, “Structure-activity relationships of C-terminal endothelin hexapeptide antagonists” (J Med Chem, 1993)
pEC50, pIC50: −log10 of the molar value. Where a SMILES comes first, the peptide text is derived from it. [ ]: non-standard residue; d: D form. dDip = N[C@@H](C(=O)O)C(c1ccccc1)c1ccccc1; Orn = NCCC[C@H](N)C(=O)O

Tests used:
Endothelin receptor = target: T1, Endothelin receptor (Rattus norvegicus, UniProt P26684+P21451); assay: Binding affinity against Endothelin receptor from rat heart ventricle; format: protein assay
T1 sequence (P26684 whole entry): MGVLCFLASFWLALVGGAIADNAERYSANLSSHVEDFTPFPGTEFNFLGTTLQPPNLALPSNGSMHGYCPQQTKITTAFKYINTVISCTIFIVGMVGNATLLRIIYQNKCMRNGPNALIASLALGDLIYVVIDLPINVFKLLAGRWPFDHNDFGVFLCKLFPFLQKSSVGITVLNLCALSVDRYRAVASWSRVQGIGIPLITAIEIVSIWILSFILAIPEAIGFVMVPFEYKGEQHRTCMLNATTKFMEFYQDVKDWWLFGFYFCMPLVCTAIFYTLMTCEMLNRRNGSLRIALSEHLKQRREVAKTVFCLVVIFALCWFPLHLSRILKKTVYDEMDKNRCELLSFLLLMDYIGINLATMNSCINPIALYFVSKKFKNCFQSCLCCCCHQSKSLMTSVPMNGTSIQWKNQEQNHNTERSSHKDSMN
T1 sequence (P21451 whole entry): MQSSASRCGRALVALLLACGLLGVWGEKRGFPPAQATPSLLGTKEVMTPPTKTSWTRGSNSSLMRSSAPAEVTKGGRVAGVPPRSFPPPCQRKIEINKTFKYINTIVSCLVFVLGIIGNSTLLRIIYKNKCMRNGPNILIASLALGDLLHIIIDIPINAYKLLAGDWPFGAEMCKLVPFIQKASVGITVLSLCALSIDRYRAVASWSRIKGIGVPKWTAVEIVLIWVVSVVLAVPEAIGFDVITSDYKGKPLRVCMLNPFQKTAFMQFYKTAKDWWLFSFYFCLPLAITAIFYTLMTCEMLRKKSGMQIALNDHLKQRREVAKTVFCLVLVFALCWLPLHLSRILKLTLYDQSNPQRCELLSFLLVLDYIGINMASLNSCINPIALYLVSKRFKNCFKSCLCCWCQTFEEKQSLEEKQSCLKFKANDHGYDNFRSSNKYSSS

Rattus norvegicus = species on record: Rattus norvegicus; assay: Inhibition of ET-1 stimulated inositol phosphate accumulation in rat fibroblast; format: functional, organism-based
Outline: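 Rat skin fibroblasts prelabelled with [3H]inositol; ET-1-stimulated accumulation of total [3H]inositol phosphates in presence of Li+, measured by anion-exchange chromatography.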

Oryctolagus cuniculus = species on record: Oryctolagus cuniculus; assay: Effective concentration against ET-1 stimulated arachidonic acid release in rabbit renal artery vascular smooth muscle cells; format: functional
Outline: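 Confluent rabbit renal artery smooth muscle cells loaded 18 h at 37 °C with 0.25 µCi/mL [3H]arachidonic acid in DME/F12 with 0.5% FCS. Cells washed in Hank's/10 mM HEPES/fatty acid-free BSA buffer with three 5-min incubations. Then exposed 30 min to test compound (1 nM to 1 µM) plus 0.3 nM ET-1. Released [3H] counted by liquid scintillation; IC50 determined.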

[1] = target: T2, Endothelin receptor type B (Rattus norvegicus, UniProt P21451); assay: Effective concentration against Endothelin B receptor from rat cerebellum; format: tissue-based
T2 sequence (P21451 whole entry): T1 sequence (P21451 whole entry)
Outline: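 Competition binding of 30 pM [125I]-ET-1 (2,000 Ci/mmol) to 5 µg membranes: rabbit renal artery vascular smooth muscle (ETA) or adult rat cerebellum (ETB). Buffer is 20 mM Tris, 2 mM EDTA, 100 µM PMSF and 100 µM bacitracin, pH 7.4, 37 °C, 2 h. Reaction stopped by GF/B filtration. Nonspecific binding measured with 100 nM ET-1. Triplicate points; IC50 from a one-site nonlinear fit.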

Row | Compound | IC50 (Endothelin receptor) | pIC50 (Rattus norvegicus) | pEC50 (Oryctolagus cuniculus) | pEC50 [1]
1 | CC[C@@H](C)[C@@H](NC(=O)[C@@H](NC(=O)[C@H](CC(=O)O)NC(=O)[C@H](CC(C)C)NC(=O)[C@H](Cc1c[nH]cn1)NC(C)=O)[C@@H](C)CC)C(=O)N[C@@H](Cc1c[nH]c2ccccc12)C(=O)O | 16.9 µM | < 4.00 |  | 
2 | CC[C@H](C)[C@H](NC(=O)[C@@H](NC(=O)[C@@H](CC(=O)O)NC(=O)[C@H](CC(C)C)NC(=O)[C@H](Cc1c[nH]cn1)NC(C)=O)[C@@H](C)CC)C(=O)N[C@@H](Cc1c[nH]c2ccccc12)C(=O)O | 37 µM | < 4.30 |  | 
3 | CC[C@H](C)[C@H](NC(=O)[C@H](CC(=O)O)NC(=O)[C@H](CC(C)C)NC(=O)[C@H](Cc1c[nH]cn1)NC(C)=O)C(=O)N[C@H](C(=O)N[C@@H](Cc1c[nH]c2ccccc12)C(=O)O)[C@@H](C)CC | 58 µM | 4.30 |  | 
4 | CC[C@H](C)[C@H](NC(=O)[C@H](CC(=O)O)NC(=O)[C@H](CCC(=O)O)NC(=O)[C@H](NC(C)=O)C(c1ccccc1)c1ccccc1)C(=O)N[C@H](C(=O)N[C@@H](Cc1c[nH]c2ccccc12)C(=O)O)[C@@H](C)CC (Ac-[dDip]EDIIW-OH) |  |  | 6.89 | 7.28
5 | CC[C@H](C)[C@H](NC(=O)[C@H](CC(=O)O)NC(=O)[C@H](CC(C)C)NC(=O)[C@H](NC(C)=O)C(c1ccccc1)c1ccccc1)C(=O)N[C@H](C(=O)N[C@@H](Cc1ccc(O)cc1)C(=O)O)[C@@H](C)CC (Ac-[dDip]LDIIY-OH) |  |  | 5.37 | 5.21
6 | CC[C@H](C)[C@H](NC(=O)[C@H](CC(=O)O)NC(=O)[C@H](CC(C)C)NC(=O)[C@H](NC(C)=O)C(c1ccccc1)c1ccccc1)C(=O)N[C@H](C(=O)N[C@@H](Cc1c[nH]c2ccccc12)C(=O)O)C(C)C (Ac-[dDip]LDIVW-OH) |  |  | 5.59 | 5.22
7 | CC[C@H](C)[C@H](NC(=O)[C@@H](NC(=O)[C@H](CC(=O)O)NC(=O)[C@H](CC(C)C)NC(=O)[C@H](NC(C)=O)C(c1ccccc1)c1ccccc1)C(C)C)C(=O)N[C@@H](Cc1c[nH]c2ccccc12)C(=O)O (Ac-[dDip]LDVIW-OH) |  |  | 7.54 | 7.30
8 | CC[C@H](C)[C@H](NC(=O)[C@H](Cc1ccccc1)NC(=O)[C@H](CC(C)C)NC(=O)[C@H](NC(C)=O)C(c1ccccc1)c1ccccc1)C(=O)N[C@H](C(=O)N[C@@H](Cc1c[nH]c2ccccc12)C(=O)O)[C@@H](C)CC (Ac-[dDip]LFIIW-OH) |  |  | 5.89 | 7.22
9 | CC[C@H](C)[C@H](NC(=O)[C@H](CC(=O)O)NC(=O)[C@H](CCCN)NC(=O)[C@H](NC(C)=O)C(c1ccccc1)c1ccccc1)C(=O)N[C@H](C(=O)N[C@@H](Cc1c[nH]c2ccccc12)C(=O)O)[C@@H](C)CC (Ac-[dDip][Orn]DIIW-OH) |  |  | 7.52 | 6.82
10 | CC[C@H](C)[C@H](NC(=O)[C@H](CC(=O)O)NC(=O)[C@H](CC(C)C)NC(=O)[C@H](N)C(c1ccccc1)c1ccccc1)C(=O)N[C@H](C(=O)N[C@@H](Cc1c[nH]c2ccccc12)C(=O)O)[C@@H](C)CC (H-[dDip]LDIIW-OH) |  |  |  | 5.72
